The record followed here is ChEMBL document CHEMBL1148073, “Cytotoxic diterpenoids from Isodon megathyrsus” (1994).

≈ marks a conversion by molar mass, not a printed value. Calls of active or inactive are those of the source. The calls are words filed in the database; no cut-off is given here.

The subject of one test is ZR-75-1. Description: Cytotoxicity against human ZR-75-1 cells after 3 days by SRB assay. It counts as functional. Particulars: ZR-75-1, 72 h, read-out: ED50 (the source's name). Background: Sulforhodamine B stains cellular protein and so reports cell mass.
The test system of a further test is ASK. The test can be described thus: Cytotoxicity against human ASK cells after 3 days by SRB assay. Type of test: functional, cell-based. In a few lines: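 ASK cell line: human astrocytoma.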
The test system of a further test is Lu1. Description: Cytotoxicity against human Lu1 cells after 3 days by SRB assay. It counts as functional. Particulars: Lu1, 72 h, read-out: ED50 (the source's name).
A further test deals with KB. The test can be described thus: Cytotoxicity against human KB cells after 3 days by SRB assay. Type of test: functional. The note with it: 72 h, read-out: ED50 (the source's name).
Test [1] in a line: Cytotoxicity against human KBVIN cells after 3 days by SRB assay. Type of test: functional. The note with it: 72 h, read-out: ED50 (the source's name).
The nature of test [2]: Cytotoxicity against human KBVIN cells in presence of 1 ug/ml vinblastine after 3 days by SRB assay. The note with it: 72 h, read-out: ED50 (the source's name). Type of test: functional.
The next test concerns LNCaP. Description: Cytotoxicity against human LNCAP cells after 3 days by SRB assay. It counts as functional. The note with it: 72 h, read-out: ED50 (the source's name).
Another test deals with Plasmodium falciparum. The test can be described thus: Antimalarial activity against Plasmodium falciparum by [3H]hypoxanthine uptake. It counts as functional, organism-based.
The target of test [3] is Human immunodeficiency virus type 1 reverse transcriptase (Human immunodeficiency virus 1) (UniProt Q72547). Description: Inhibition of HIV1 reverse transcriptase.

As to `COc1cc2c(c(OC)c1OC)-c1ccc(OC)c(=O)cc1[C@@H](NC(C)=O)CC2` [COLCHICINE], the EC50 is 0.1 µg/mL (≈ 0.25 µM) in the test with ZR-75-1; 0.2 µg/mL (≈ 0.501 µM) in the test with Lu1; 0.2 µg/mL (≈ 0.501 µM) with KB; 3.5 µg/mL (≈ 8.76 µM) in test [1]; 0.6 µg/mL in test [2]; 0.06 µg/mL (≈ 0.15 µM) in the test with LNCaP. Also, the ED50 result in the test on ASK is “Active”.

Turning to `Cc1c2ccncc2c(C)c2c1[nH]c1ccccc12` [ELLIPTECINE], the EC50 with ZR-75-1 was found to be 0.9 µg/mL (≈ 3.65 µM); in the test on Lu1, 0.2 µg/mL (≈ 0.812 µM); with KB, 0.04 µg/mL (≈ 0.162 µM); in [1], 0.3 µg/mL (≈ 1.22 µM); in test [2], 0.2 µg/mL; in the test on LNCaP it was 0.8 µg/mL (≈ 3.25 µM). The ED50 entry in the test with ASK is “inactive”.

`C=C1C(=O)[C@]23[C@H](O)[C@H]1CC[C@H]2[C@@]12CO[C@@]3(O)C[C@@H]1C(C)(C)CC[C@@H]2O` [MEGATHYRIN A]: the EC50 in the test with ZR-75-1 came out at 1.8 µg/mL (≈ 5.17 µM); in the test on Lu1, 3.4 µg/mL (≈ 9.76 µM); in the test on KB, 1.1 µg/mL (≈ 3.16 µM); in test [1] it was 19.1 µg/mL (≈ 54.8 µM); in [2], 8.9 µg/mL; in the test with LNCaP, 1.8 µg/mL (≈ 5.17 µM). The result (in the test with Plasmodium falciparum; in [3]) was inactive. Also, the ED50 entry in the test on ASK is “inactive”.

Take `C=C1C(=O)[C@]23[C@H](O)[C@H]1CC[C@H]2[C@@]12CO[C@@]3(O)C[C@@H]1C(C)(C)CC[C@@H]2OC(C)=O` [RABDOCOETSIN B]: the EC50 is 0.8 µg/mL (≈ 2.05 µM) in the test with ZR-75-1; 0.5 µg/mL (≈ 1.28 µM) in the test on Lu1; 0.3 µg/mL (≈ 0.768 µM) in the test with KB; more than 20 µg/mL in test [1]; 7.2 µg/mL in test [2]; 0.6 µg/mL (≈ 1.54 µM) with LNCaP. Besides, the outcome (in the test on Plasmodium falciparum; in test [3]) was inactive. Also, in the test with ASK, the ED50 entry was “inactive”.

As to `C=C1C(=O)[C@]23C[C@H]1C[C@H](O)[C@H]2[C@@]12CO[C@@]3(O)C[C@@H]1C(C)(C)CC[C@@H]2O` [RABDOCOETSIN C], the EC50 in the test on ZR-75-1 was 1 µg/mL (≈ 2.87 µM); in the test on Lu1, 0.4 µg/mL (≈ 1.15 µM); in the test with KB it was 0.6 µg/mL (≈ 1.72 µM); in [1] it was more than 20 µg/mL; in test [2], more than 20 µg/mL; in the test on LNCaP, 0.7 µg/mL (≈ 2.01 µM). Further, the result (in the test with Plasmodium falciparum; in test [3]) was inactive. The ED50 entry in the test with ASK is “inactive”.

For the compound `C=C1C(=O)[C@]23C[C@H]1C[C@H](OC(C)=O)[C@H]2[C@@]12CO[C@@]3(O)C[C@@H]1C(C)(C)CC[C@@H]2O` [RABDOCOETSIN D], the EC50 worked out at 0.8 µg/mL (≈ 2.05 µM) with ZR-75-1; 0.9 µg/mL (≈ 2.3 µM) in the test on Lu1; 0.5 µg/mL (≈ 1.28 µM) in the test with KB; 9.5 µg/mL (≈ 24.3 µM) in [1]; 12.1 µg/mL in [2]; 0.8 µg/mL (≈ 2.05 µM) with LNCaP. In addition, the result (with Plasmodium falciparum; in [3]) was inactive. Moreover, the ED50 entry in the test with ASK was “inactive”.
